Rows were chosen to be rich in hits. Some 3.5% of all compounds tested hit in one or more screens of this group.
MrgX1 antagonist: antagonists of human MrgX1 receptor, primary screen, HEK293 cells, Fluo-4 calcium flux | 310,000 compounds, 1.3% hits | Mas-related G-protein coupled receptor member X1 (Homo sapiens), Q96LB2 | BAM8-22 antagonism; hits give low values | B-score at 10 µM;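 active = calcium-response B-score plate-corrected more than 3 library SD below zero, starting fluorescence within 5 deviations, no agonist response on first addition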;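 also: peak minus trough fluorescence over baseline after final BAM8-22 challenge near maximal dose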
Target sequence (Q96LB2 whole entry, looked up): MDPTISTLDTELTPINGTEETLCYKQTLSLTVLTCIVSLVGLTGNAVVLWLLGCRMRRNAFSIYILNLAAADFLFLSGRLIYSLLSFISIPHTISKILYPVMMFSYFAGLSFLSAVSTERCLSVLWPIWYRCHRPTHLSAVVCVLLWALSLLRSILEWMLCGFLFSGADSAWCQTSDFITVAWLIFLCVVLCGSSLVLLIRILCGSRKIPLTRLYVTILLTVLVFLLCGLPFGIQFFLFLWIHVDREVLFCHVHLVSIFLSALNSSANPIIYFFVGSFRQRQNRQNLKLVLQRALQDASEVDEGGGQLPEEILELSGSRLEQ
MrgX1 PAM: positive allosteric modulators of MrgX1, primary screen, HEK293 cells, Fluo-4 calcium flux; Mas-related G-protein coupled receptor member X1 (Homo sapiens), Q96LB2; FDSS; hits give high values; B-score at 10 µM; 310,000 compounds, 0.63% hits; AID 588675, 2011;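 active = plate-corrected calcium response at least 3 library SD above typical, normal starting fluorescence, not activating the receptor alone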;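 also: compound read alongside a low EC10 to EC30 dose of BAM8-22 agonist; peak minus trough fluorescence over baseline measured at the second addition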
RGS4 pot: RGS4 potentiators or activators, primary screen, cell-based, HEK293 M3R inducible RGS4, calcium flux | carbachol calcium flux Fluo4; hits give low values | B-score at 10 µM | 310,000 compounds, 0.92% hits;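 active = B-score of the integrated calcium signal more than 4 SD below the library mean, with starting fluorescence not abnormally high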;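 also: negative B-score means reduced calcium response which marks RGS4 activation or potentiation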
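Assay system: HEK293 FlpIn-TREx cells, stable M3R, doxycycline-inducible RGS4 / Probe or stimulus: carbachol, ECmax concentration / Times: overnight RGS4 induction, 30 min dye load 37 °C, 20 min compound RT / Signal: kinetic calcium fluorescence imaging with Fluo4-AM dye, 2 µM / Measure: Agonist-evoked peak-minus-minimum fluorescence over baseline, integrated ratio, B score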
MrgX1 ag: agonists of human MrgX1 receptor, primary screen, HEK293 cells, Fluo-4 calcium flux; Mas-related G-protein coupled receptor member X1 (Homo sapiens), Q96LB2; AID 588627, 2011; Fluo-4 calcium fluorescence, agonist mode; hits give high values; B-score at 10 µM; 310,000 compounds, 0.44% hits;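 active = calcium response B-score plate-corrected fluorescence ratio at least 3 library SD, with starting fluorescence B-score inside 5 SD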
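Test system: HEK293 cells stably expressing human MrgX1 receptor; amount: 15,000 cells per well; doses: compound delivered in addition one of three; times: overnight plating before 1 h dye loading; detection: Fluo-4 NW calcium-flux fluorescence, kinetic read; read-out basis: B-scored fluorescence response ratio; controls: positive and negative controls per plate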
RGS4 inh: RGS4 inhibitors, primary screen, cell-based, HEK293 M3R inducible RGS4, calcium flux. Fluo-4 calcium flux; hits give high values; triggered by carbachol at its EC20. B-score at 10 µM. 310,000 compounds, 0.45% hits. AID 463165, 2010;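 active = B-score, a plate-corrected calcium signal, over three deviations above library mean, with baseline fluorescence within five deviations of library mean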;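 also: RGS4 expression induced by doxycycline in cells with stable M3 receptor; B-score is computed from the integrated fluorescence ratio over baseline after carbachol; higher B-score means a larger calcium signal and so more RGS4 inhibition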
RGS4 inh valid: enhanced carbachol calcium response, M3R/RGS4 cells, RGS4 inhibitor project, cell-based, validation screen, HEK293 M3R/RGS4, calcium flux; shares compounds with RGS4 inh; carbachol calcium Fluo-4 fluorescence; carbachol added at its EC20; 0 = buffer wells, 100 = carbachol control; calcium response, % at 10 µM; 1,700 compounds, 65% hits;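 active = duplicate-averaged calcium response above the buffer-only control mean plus 5 SD of those controls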;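 also: integrated fluorescence ratio F max minus min over baseline F0; higher response in RGS4-induced cells means RGS4 inhibition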
M3R Ca ctr: carbachol calcium response in non-induced M3R cells, confirmation, counter-screen for RGS4 inhibitor project, cell-based, HEK293 M3R | shares compounds with RGS4 inh | carbachol calcium Fluo-4; submaximal (EC20) carbachol stimulus; buffer wells 0%, carbachol control wells 100% | activity (percent), % at 10 µM | 1,900 compounds, 20% hits | AID 493000, 2010; call rule not given here;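 also: RGS4 induction absent so cells express M3R without RGS4; higher means more calcium signal and flags a non-specific hit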
RGS4 inh ctr2: second RGS4 inhibitor counter-screen in uninduced cells lacking carbachol | shares compounds with RGS4 inh | HEK293 M3R/RGS4 non-induced, Fluo-4 calcium, no carbachol; normalised: buffer wells 0%, carbachol wells 100% | calcium response (agonist-mode artifact), % at 10 µM | 1,900 compounds, 22% hits;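 active = duplicate-averaged calcium rise in uninduced cells above buffer wells' mean plus 5 SD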
An asterisk follows results filed as active; i = inactive; · = not tested or not shown.

SMILES	MrgX1 antagonist	MrgX1 PAM	RGS4 pot	MrgX1 ag	RGS4 inh	RGS4 inh valid	M3R Ca ctr	RGS4 inh ctr2
COc1ccc(-c2ccc3oc(-c4ccc(OC)cc4)c(C#CCO)c3c2)cc1	i	i	i	i	i	·	·	·
Cc1ccnc(N2CCC(C(=O)Nc3ccc(Oc4ccccc4)cc3)CC2)n1	i	i	i	i	i	·	·	·
CCOc1ccc(C(=O)CCN2CCCCCC2)cc1	i	i	i	i	11*	i	i	20%*
Cn1c(=O)[nH]c(=O)c2c1nc([N+](=O)[O-])n2Cc1ccccc1	i	i	i	i	12*	71%*	42%*	i
CC(C)OCCCNC(=O)C1CC(=O)N(CCc2ccccc2)C1 (centres undefined)	i	i	i	i	i	·	·	·
O=C(Nc1ccc2c(c1)OCCO2)c1cccnc1Oc1ccc(Cl)cc1	i	i	i	i	i	i	i	i
O=C1NC(=S)S/C1=C\c1coc2ccc(O)cc2c1=O	i	i	i	i	6.3*	26%*	65%*	i
COc1ccc(CCN2CCCn3c2nc2c3c(=O)n(Cc3ccccc3F)c(=O)n2C)cc1OC	i	i	i	i	i	·	·	·
Cc1cc(Cl)n2c(nc3ccccc32)c1C#N	·	·	i	·	11*	31%*	i	10%*
COc1c2c(cc3oc(=O)c4c5ccc(O)cc5oc4c13)OC(C)(C)CC2	i	i	i	i	i	·	·	·
O=S(=O)(Nc1nccs1)c1ccc(NCc2cc(Br)cc(Br)c2O)cc1	i	i	i	i	7.8*	6.0%*	44%*	i
COc1ccc(Oc2ncccc2[N+](=O)[O-])cc1	i	i	i	i	13*	i	i	i
NNc1ccc2nnc(C(F)(F)C(F)(F)C(F)(F)F)n2n1	i	i	i	i	i	·	·	·
CCOc1ccc(CN(C)CC(=O)NCc2ccc(F)cc2)cc1	i	i	i	i	i	·	·	·
C(=C\c1ccc2ccccc2n1)/c1ccccc1	i	i	i	i	i	·	·	·
CCOC(=O)N1CCC(=NNC(=O)c2ccc(O)cc2)CC1	i	i	i	i	i	·	·	·
O=S(=O)(NCCc1csc(-c2cccnc2)n1)c1cccs1	i	i	i	i	i	·	·	·
CCCC1CCC(c2ccc(OCC)cc2)=CC1=O (centres undefined)	i	i	i	i	i	·	·	·
O=C(CSCc1cc(=O)n2nc(C3CC3)sc2n1)Nc1ccc(F)cc1	i	i	i	i	i	·	·	·
O=C(CN1CCC(NC(=O)C2CC2)CC1)Nc1cccc(F)c1	i	i	i	i	i	·	·	·
